Test results as given in ChEMBL document CHEMBL3259615, “Combination of triple bond and adamantane ring on the vitamin D side chain produced partial agonists for vitamin D receptor” (J Med Chem, 2014).
The source made the active and inactive calls. The rule behind the calls is not given here.

Experiments:
HaCaT [1] = experiment: Induction of cyp24A1 mRNA expression in human HaCaT cells at 100 nM after 24 hrs by real-time PCR relative to 1-alpha,25-dihydroxyvitamin D3; format: functional
How it was run: (§1)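 Cells seeded at 1 × 10⁴ per well and treated 24 h later with ethanol vehicle or 100 nM ligand for 24 h. Total RNA taken by a chloroform method, reverse-transcribed, and target mRNA quantified by SYBR Green real-time PCR, normalized to ACTIN mRNA. Culture media: HEK293 in DMEM 5% FBS; SW480 and HaCaT in DMEM 10% FBS; MG63 in MEM 10% FBS; THP-1 and U937 in RPMI1640 10% FBS; all at 37 °C, 5% CO₂.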

Vitamin D3 receptor [2] = biological target: T1, Vitamin D3 receptor (Homo sapiens, UniProt P11473); experiment: Displacement of [3H]-1,25(OH)2D3 from GST-fused human VDR-LBD expressed in Escherichia coli BL21
T1 sequence (P11473 whole entry): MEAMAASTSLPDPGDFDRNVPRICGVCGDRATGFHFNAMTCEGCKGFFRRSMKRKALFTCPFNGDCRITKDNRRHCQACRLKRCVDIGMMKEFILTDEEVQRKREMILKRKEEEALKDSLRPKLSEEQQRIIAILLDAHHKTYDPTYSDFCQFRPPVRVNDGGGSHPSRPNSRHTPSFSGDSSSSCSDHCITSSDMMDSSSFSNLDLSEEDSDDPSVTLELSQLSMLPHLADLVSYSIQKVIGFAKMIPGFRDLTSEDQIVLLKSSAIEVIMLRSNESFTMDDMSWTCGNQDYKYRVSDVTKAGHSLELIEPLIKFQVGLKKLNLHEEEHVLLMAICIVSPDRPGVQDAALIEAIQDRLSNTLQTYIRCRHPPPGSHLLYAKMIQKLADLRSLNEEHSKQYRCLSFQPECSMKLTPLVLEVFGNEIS
How it was run: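 hVDR-LBD (aa 140–427) as a GST fusion from E. coli BL21 sonicated lysate, 1 μg in pH 7.5 Tris/KCl/DTT/CHAPS buffer with BSA. Ligand in EtOH was preincubated 30 min at RT. [26,27-methyl-³H]-1,25(OH)₂D₃ was then added for 20 h at 4 °C. Free ligand was removed with dextran-coated charcoal and centrifugation, and bound radioactivity counted. IC50 from at least two triplicate runs.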

Vitamin D3 receptor [3] = biological target: T1, Vitamin D3 receptor; experiment: Transactivation of human VDR expressed in HEK293 cells cotransfected with mouse VDRE, Tk-Sppx3-LUC reporter plasmid measured after 24 hrs by luciferase reporter assay; format: cell-based
How it was run: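 HEK293 cells in DMEM with 5% FBS, calcium phosphate-transfected per well with 50 ng TK-Spp×3-LUC (mouse osteopontin VDRE), 10 ng pCMX-β-galactosidase, 15 ng pCMX-VDR and 15 ng pCMX-RXRα. Compounds were tested across a concentration range and cells harvested after 16–24 h. Luciferase was normalised to β-galactosidase. EC50 and efficacy relative to 1,25(OH)₂D₃.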

SW480 [4] = experiment: Induction of TRPV6 mRNA expression in human SW480 cells at 100 nM after 24 hrs by real-time PCR relative to 1-alpha,25-dihydroxyvitamin D3; format: functional; how it was run: as §1
[5] = biological target: T2, Vitamin D3 receptor (Homo sapiens) (UniProt P11473); conditions: HEK293, 10 to 1000 nM
T2 sequence (whole entry): T1 sequence (P11473 whole entry)

THP-1 [6] = experiment: Induction of cathelicidine antimicrobial peptide mRNA expression in human THP1 cells at 100 nM after 24 hrs by real-time PCR relative to 1-alpha,25-dihydroxyvitamin D3; format: functional; how it was run: as §1
Vitamin D3 receptor [7] = biological target: T1, Vitamin D3 receptor; experiment: Activation of human VDR expressed in HEK293 cells cotransfected CMX-GAL4-N-CoR and 4-tk-LUC assessed as inhibition of N-CoR binding to VDR by mammalian two-hybrid assay; format: cell-based
How it was run: (§2)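 HEK293 cells in DMEM with 5% FBS, per well: 50 ng TK-MH100(UAS)×4-LUC reporter, 10 ng pCMX-β-galactosidase, 15 ng pCMX-VP16-VDR, and 15 ng of a GAL4 fusion. The fusion was RXRα for heterodimerisation, SRC-1 for coactivator binding, N-CoR, or SMRT (NCoR2). Cells were treated across a concentration range. Luciferase was normalised to β-galactosidase.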

Vitamin D3 receptor [8] = biological target: T1, Vitamin D3 receptor; experiment: Activation of human VDR expressed in HEK293 cells cotransfected CMX-GAL4-RXRalpha and 4-tk-LUC assessed as heterodimerization with RXRalpha by mammalian two-hybrid assay; format: cell-based; how it was run: as §2
Vitamin D3 receptor [9] = biological target: T1, Vitamin D3 receptor; experiment: Activation of human VDR expressed in HEK293 cells cotransfected CMX-GAL4-NCoR2 and 4-tk-LUC assessed as inhibition of NCoR2 binding to VDR by mammalian two-hybrid assay; format: cell-based; how it was run: as §2
MG-63 = experiment: Induction of cyp24A1 mRNA expression in human MG63 cells at 100 nM after 24 hrs by real-time PCR relative to 1-alpha,25-dihydroxyvitamin D3; format: functional; how it was run: as §1
THP-1 [10] = experiment: Induction of cyp24A1 mRNA expression in human THP1 cells at 100 nM after 24 hrs by real-time PCR relative to 1-alpha,25-dihydroxyvitamin D3; format: functional; how it was run: as §1
SW480 [11] = experiment: Induction of cyp24A1 mRNA expression in human SW480 cells at 100 nM after 24 hrs by real-time PCR relative to 1-alpha,25-dihydroxyvitamin D3; format: functional; how it was run: as §1
U-937 [12] = experiment: Induction of cathelicidine antimicrobial peptide mRNA expression in human U937 cells at 100 nM after 24 hrs by real-time PCR relative to 1-alpha,25-dihydroxyvitamin D3; format: functional; how it was run: as §1
HEK293 [13] = experiment: Induction of cyp24A1 mRNA expression in HEK293 cells at 100 nM after 24 hrs by real-time PCR; format: functional, cell-based; conditions: Homo sapiens; how it was run: as §1
HaCaT [14] = experiment: Induction of cathelicidine antimicrobial peptide mRNA expression in human HaCaT cells at 100 nM after 24 hrs by real-time PCR relative to 1-alpha,25-dihydroxyvitamin D3; format: functional; how it was run: as §1
U-937 [15] = experiment: Induction of cyp24A1 mRNA expression in human U937 cells at 100 nM after 24 hrs by real-time PCR relative to 1-alpha,25-dihydroxyvitamin D3; format: functional; how it was run: as §1
Vitamin D3 receptor [16] = biological target: T1, Vitamin D3 receptor; experiment: Activation of human VDR expressed in HEK293 cells cotransfected CMX-GAL4-SRC1 and 4-tk-LUC assessed as SRC1 interaction with AF2 surface of VDR by mammalian two-hybrid assay; format: cell-based; how it was run: as §2
[17] = biological target: T2, Vitamin D3 receptor (Homo sapiens); experiment: Inhibition of 1,25(OH)2D3-induced transactivation of human VDR expressed in HEK293 cells cotransfected with mouse VDRE, Tk-Sppx3-LUC reporter plasmid measured after 24 hrs by luciferase reporter assay; format: cell-based
How it was run: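 HEK293 cells in DMEM with 5% FBS were calcium-phosphate cotransfected with TK-Spp×3-LUC reporter, pCMX-β-galactosidase, pCMX-VDR and pCMX-RXRα. Cells were then exposed to a range of test concentrations together with 10 nM 1,25(OH)₂D₃. Harvest came 16–24 h later, with luciferase normalized to β-galactosidase.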

THP-1 [18] = experiment: Induction of cathelicidine antimicrobial peptide mRNA expression in human THP1 cells at 100 nM after 24 hrs by real-time PCR relative to skin cells; format: functional
How it was run: (§3)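 THP-1 and U937 cells were grown in RPMI1640 with 10% FBS and penicillin/streptomycin at 37 °C under 5% CO₂, and plated at 1 × 10⁴ cells/well. After 24 h, cells got an ethanol control, 100 nM 1,25(OH)₂D₃ or 100 nM analogue for 24 h. RNA was extracted by a chloroform method and reverse-transcribed. CAMP was measured by SYBR Green real-time PCR, normalized to ACTIN mRNA and compared with 1,25(OH)₂D₃.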

HEK293 [19] = experiment: Induction of cyp24A1 mRNA expression in HEK293 cells at 100 nM after 24 hrs by real-time PCR relative to 1-alpha,25-dihydroxyvitamin D3; format: functional, Homo sapiens; how it was run: as §1
U-937 [20] = experiment: Induction of cathelicidine antimicrobial peptide mRNA in human U937 cells at 100 nM after 24 hrs by real-time PCR relative to skin cells; format: functional; how it was run: as §3

| SMILES | Activity (HaCaT [1]) [%] | IC50 (Vitamin D3 receptor [2]) [nM] | EC50 (Vitamin D3 receptor [3]) [nM] | Activity (SW480 [4]) [%] | inhibition [5] | Activity (THP-1 [6]) [%] | EC50 (Vitamin D3 receptor [7]) [nM] | EC50 (Vitamin D3 receptor [8]) [nM] | EC50 (Vitamin D3 receptor [9]) [nM] | Activity (MG-63) [%] | Activity (THP-1 [10]) [%] | Activity (SW480 [11]) [%] | Activity (U-937 [12]) [%] | Activity (HEK293 [13]) | Activity (HaCaT [14]) [%] | Activity (U-937 [15]) [%] | EC50 (Vitamin D3 receptor [16]) [nM] | fold change (FC) (THP-1 [18]) | Activity (HEK293 [19]) [%] | fold change (FC) (U-937 [20]) | other results |
| --- | --- | --- | --- | --- | --- | --- | --- | --- | --- | --- | --- | --- | --- | --- | --- | --- | --- | --- | --- | --- | --- |
| C=C1[C@H](O)CC(=C/C=C2\CCC[C@]3(C)[C@@H]([C@H](C)CC#C[C@@H](O)C45CC6CC(CC(C6)C4)C5)CC[C@@H]23)C[C@H]1O | 30 | 0.5 | 0.07 | 65 | inactive | 105 | 0.4 | 0.6 | 0.5 | 50 | 70 | 50 | 125 | Active | 60 | 85 | 1.5 |  |  |  |  |
| C=C1[C@H](O)CC(=C/C=C2\CCC[C@]3(C)[C@@H]([C@H](C)/C=C/C[C@H](O)C45CC6CC(CC(C6)C4)C5)CC[C@@H]23)C[C@H]1O |  |  |  |  |  |  |  |  |  |  |  |  |  |  |  |  |  |  |  |  | inhibition [17]: Dose-dependent effect |
| C=C1[C@H](O)CC(=C/C=C2\CCC[C@]3(C)[C@@H]([C@H](C)CC#C[C@@H](O)CC45CC6CC(CC(C6)C4)C5)CC[C@@H]23)C[C@H]1O | 10 | 12 | 1.1 | 35 | Active | 55 | 1.8 | 0.8 | 2.8 | 50 | 10 | 10 | 65 |  | 15 | 50 | 13.5 | 3.5 | 30 | 3.5 |  |
| C=C1[C@H](O)CC(=C/C=C2\CCC[C@]3(C)[C@@H]([C@H](C)CC#C[C@H](O)CC45CC6CC(CC(C6)C4)C5)CC[C@@H]23)C[C@H]1O | 10 | 13 | 1.5 | 40 | Active | 74 | 3.7 | 2.3 | 2.4 | 50 | 10 | 10 | 75 |  | 20 | 50 | 6.5 | 3.5 | 45 | 3.5 |  |
| C=C1/C(=C\C=C2/CCC[C@]3(C)[C@@H]([C@H](C)CCCC(C)(C)O)CC[C@@H]23)C[C@@H](O)C[C@@H]1O |  |  |  |  |  |  |  |  |  |  |  |  |  | Active |  |  |  |  |  |  |  |
| C=C1[C@H](O)CC(=C/C=C2\CCC[C@]3(C)[C@@H]([C@H](C)CC#C[C@H](O)C45CC6CC(CC(C6)C4)C5)CC[C@@H]23)C[C@H]1O | 22 | 12 | 6.6 | 30 | Active | 20 | 4 | 4.4 | 4.1 | 5 | 1 | 32 | 30 |  | 15 | 1 | 15 |  | 15 |  |  |
